Calls of active or inactive are those of the source. The calls are words filed in the database; no cut-off is given here.
Key:
[1] = molecular target: T1, Ectonucleoside triphosphate diphosphohydrolase 3 (Homo sapiens) (UniProt O75355); assay: Activity of human NTPDase3 expressed in COS7 cells assessed as amount of inorganic phosphate released using ATP as the substrate at 100 uM after 15 mins by malachite green reagent method; type: cell-based; conditions: COS-7
T1 sequence (whole entry): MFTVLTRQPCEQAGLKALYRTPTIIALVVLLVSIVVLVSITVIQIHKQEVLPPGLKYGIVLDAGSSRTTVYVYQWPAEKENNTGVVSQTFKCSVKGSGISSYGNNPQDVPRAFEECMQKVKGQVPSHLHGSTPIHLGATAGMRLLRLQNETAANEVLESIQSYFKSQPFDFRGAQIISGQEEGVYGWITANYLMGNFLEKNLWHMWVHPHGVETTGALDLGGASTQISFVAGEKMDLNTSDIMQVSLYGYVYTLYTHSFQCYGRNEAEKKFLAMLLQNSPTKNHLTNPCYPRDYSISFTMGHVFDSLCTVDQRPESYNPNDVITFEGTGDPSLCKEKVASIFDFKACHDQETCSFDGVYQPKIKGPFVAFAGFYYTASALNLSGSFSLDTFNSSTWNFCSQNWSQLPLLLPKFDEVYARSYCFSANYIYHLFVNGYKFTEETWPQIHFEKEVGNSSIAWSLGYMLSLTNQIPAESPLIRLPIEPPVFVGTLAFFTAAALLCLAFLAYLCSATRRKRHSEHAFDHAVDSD
Method in brief: (§1)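 Crude membrane-enriched protein extract of transiently transfected COS-7 cells, preincubated 3 min at 37 °C in Tris-Ringer buffer pH 7.3. Reaction started with 100 μM ATP, or with the analogue alone at 100 μM to test it as substrate. Stopped after 15 min with malachite green reagent; released Pi read at 630 nm. Mean ± SD, n = 3.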

[2] = molecular target: T2, P2Y purinoceptor 11 (Homo sapiens) (UniProt Q96G91); assay: Agonist activity at GFP tagged-human P2Y11 receptor expressed in human 1321N1 cells assessed as elevation in calcium level at 50 uM after 30 mins by fluorescence spectrophotometric analysis; type: functional, cell-based
T2 sequence (whole entry): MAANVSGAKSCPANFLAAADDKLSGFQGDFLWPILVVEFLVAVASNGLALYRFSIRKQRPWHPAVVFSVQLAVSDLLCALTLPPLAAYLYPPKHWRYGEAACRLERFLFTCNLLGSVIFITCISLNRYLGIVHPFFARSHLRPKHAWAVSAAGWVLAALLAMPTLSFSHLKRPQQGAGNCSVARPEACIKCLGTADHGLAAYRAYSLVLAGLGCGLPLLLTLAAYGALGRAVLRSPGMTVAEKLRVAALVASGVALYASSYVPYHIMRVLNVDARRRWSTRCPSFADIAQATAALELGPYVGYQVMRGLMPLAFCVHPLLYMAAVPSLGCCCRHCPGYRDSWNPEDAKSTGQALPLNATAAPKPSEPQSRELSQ

P2Y purinoceptor 11 = molecular target: T3, P2Y purinoceptor 11 (Homo sapiens, UniProt Q96G91); assay: Agonist activity at GFP tagged-human P2Y11 receptor expressed in human 1321N1 cells assessed as elevation in calcium level after 30 mins by fluorescence spectrophotometric analysis; type: functional, cell-based
T3 sequence (Q96G91 whole entry): T2 sequence (whole entry)

[3] = molecular target: T4, Ectonucleoside triphosphate diphosphohydrolase 2 (Homo sapiens) (UniProt Q9Y5L3); assay: Activity of human NTPDase2 expressed in COS7 cells assessed as amount of inorganic phosphate released using ATP as the substrate at 100 uM after 15 mins by malachite green reagent method; type: cell-based; conditions: COS-7; method in brief: as §1
T4 sequence (whole entry): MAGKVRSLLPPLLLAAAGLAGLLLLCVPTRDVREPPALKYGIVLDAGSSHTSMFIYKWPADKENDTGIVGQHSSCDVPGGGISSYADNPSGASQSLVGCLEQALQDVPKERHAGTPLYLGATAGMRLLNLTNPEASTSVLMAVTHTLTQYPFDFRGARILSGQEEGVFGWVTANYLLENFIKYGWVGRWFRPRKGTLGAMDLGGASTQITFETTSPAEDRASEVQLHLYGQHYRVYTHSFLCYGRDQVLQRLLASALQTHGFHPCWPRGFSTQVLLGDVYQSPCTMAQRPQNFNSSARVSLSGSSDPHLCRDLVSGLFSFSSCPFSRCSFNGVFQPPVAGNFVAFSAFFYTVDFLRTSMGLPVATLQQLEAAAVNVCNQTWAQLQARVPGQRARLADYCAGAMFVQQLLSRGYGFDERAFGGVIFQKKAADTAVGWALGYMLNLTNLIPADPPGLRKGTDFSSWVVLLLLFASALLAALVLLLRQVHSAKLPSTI

Activity [1] [%]	Activity [2]	EC50 (P2Y purinoceptor 11) [µM]	Activity [3] [%]	SMILES
1.8	inactive			Nc1ncnc2c1ncn2[C@H]1C[C@H](O)[C@@H](COP(=O)(O)CP(=O)(O)OP(=O)(O)CP(=O)(O)OC[C@H]2O[C@@H](n3cnc4c(N)ncnc43)C[C@@H]2O)O1
		13		BP(=O)(OP(=O)(O)CP(=O)(O)OC[C@H]1O[C@@H](n2cnc3c(N)ncnc32)[C@H](O)[C@@H]1O)OP(=O)(O)CP(=O)(O)OC[C@H]1O[C@@H](n2cnc3c(N)ncnc32)[C@H](O)[C@@H]1O
	inactive		0.2	BP(=O)(OP(=O)(O)CP(=O)(O)OC[C@H]1O[C@@H](n2cnc3c(N)ncnc32)C[C@@H]1O)OP(=O)(O)CP(=O)(O)OC[C@H]1O[C@@H](n2cnc3c(N)ncnc32)C[C@@H]1O
5.3		≥ 40	0.1	Nc1ncnc2c1ncn2[C@@H]1O[C@H](COP(=O)(O)CP(=O)(O)OP(=O)(O)CP(=O)(O)OC[C@H]2O[C@@H](n3cnc4c(N)ncnc43)[C@H](O)[C@@H]2O)[C@@H](O)[C@H]1O
